Source: ChEMBL document CHEMBL4041534, “Treatment of Sepsis Pathogenesis with High Mobility Group Box Protein 1-Regulating Anti-inflammatory Agents” (J Med Chem, 2017)
Residue numbers refer to the chain shown, from its start. ≈ marks a conversion by molar mass, not a printed value. Calls of active or inactive are those of the source. The rule behind the calls is not given here.

Key:
[1] = target: T1, High mobility group protein B1 (Mus musculus) (UniProt P63158); experiment: Inhibition of HMGB1 translocation from nucleus to cytosol in LPS-stimulated mouse RAW264.7 cells assessed as inhibition of NO release at 10 uM measured after 24 hrs by Griess assay relative to control
T1 sequence (whole entry): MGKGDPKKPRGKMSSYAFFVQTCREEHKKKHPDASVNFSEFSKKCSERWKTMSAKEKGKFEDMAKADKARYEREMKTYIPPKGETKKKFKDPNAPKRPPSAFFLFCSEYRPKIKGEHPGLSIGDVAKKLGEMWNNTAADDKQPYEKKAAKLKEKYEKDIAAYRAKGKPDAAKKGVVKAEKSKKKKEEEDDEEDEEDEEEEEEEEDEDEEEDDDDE
Outline: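 Raw264.7 cells, seeded 1 day earlier, were moved to serum-free DMEM and exposed to 100 ng/mL LPS with 10 μM compound for 24 h. Supernatant NO was measured with Griess reagent (sulfanilamide/N-(1-naphthyl)ethylenediamine/phosphoric acid) at room temperature, absorbance 548 nm. Inhibition was set against LPS+DMSO wells, blank-corrected, with four control wells. At least three independent experiments.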

[2] = Cytotoxicity against mouse RAW264.7 cells assessed as cell viability at 10 uM in presence of LPS measured after 24 hrs by WST assay relative to control; assay type: cell-based; details: read-out: Activity
Outline: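 Raw264.7 cells, seeded 1 day earlier, were washed into serum-free DMEM and given 100 ng/mL LPS plus compound (10 μM) for 24 h. After the supernatant was removed, wells were refilled with 10% FBS DMEM and WST reagent was added for 20 min at 37 °C. Absorbance was read at 450 nm, and viability is relative to vehicle. At least three independent experiments.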

[3] = target: T1, High mobility group protein B1 (Mus musculus); experiment: Inhibition of HMGB1 translocation from nucleus to cytosol in LPS-stimulated mouse RAW264.7 cells assessed as inhibition of TNF-alpha production at 10 uM measured after 4 hrs by ELISA relative to control
Outline: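 Raw264.7 cells in serum-free DMEM were treated with 100 ng/mL LPS and 10 μM compound (final). After 4 h, medium was diluted in 1% BSA/PBS and secreted TNF-α was quantified by ELISA against a standard curve of TNF-α protein. Inhibition is relative to control. At least three independent experiments.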

[4] = target: T1, High mobility group protein B1 (Mus musculus); experiment: Inhibition of HMGB1 nuclear translocation in LPS-stimulated mouse RAW264.7 cells at 20 uM pretreated for 1 hr followed by LPS-induction measured after 2 hrs by Hoechst 33342/TRITC staining based immunofluorescence microscopic method
Outline: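 Raw264.7 cells on chambered coverglass were pretreated with 20 μM compound for 1 h, then given 500 ng/mL LPS for 2 h. Cells were fixed in 4% paraformaldehyde, permeabilized with methanol at −20 °C, blocked with 2% BSA, and stained with anti-HMGB1 plus TRITC secondary and Hoechst 33342. Imaged by deconvolution fluorescence microscopy. At least three independent experiments.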

[5] = target: T1, High mobility group protein B1 (Mus musculus); experiment: Inhibition of HMGB1 nuclear translocation in LPS-stimulated mouse RAW264.7 cells assessed as inhibition of IL-6 production at 10 uM pretreated for 1 hr followed by LPS-induction by Western blot analysis
Outline: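 Raw264.7 cells were pretreated with 10 μM compound for 1 h, then given 100 ng/mL LPS. IL-6 released into the culture medium was detected by Western blot with ECL chemiluminescence, DMSO as control. At least three independent experiments.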

[6] = system: Mus musculus; experiment: Anti-inflammatory activity in C57BL/6(B6) mouse model of CLP-induced sepsis assessed as increase in survival rate at 10 mg/kg, ip administered daily for 9 days starting from 1 hr prior to CLP-induction; assay type: functional, organism-based
Outline: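 C57BL/6 mice from a specific pathogen-free facility underwent CLP. The cecum was ligated below the ileocecal valve 5.0 mm from the tip, punctured once with a 20-gauge needle and a little stool extruded, then the abdomen was closed. Mice received 10 mg/kg ip daily for 9 days and survival was followed against vehicle-treated mice.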

[7] = system: Mus musculus; experiment: Anti-inflammatory activity in C57BL/6(B6) mouse model of CLP-induced sepsis assessed as decrease in serum IL-6 level at 10 mg/kg, ip administered daily for 9 days starting from 1 hr prior to CLP-induction by ELISA; assay type: functional, organism-based
[8] = target: T2, High mobility group protein B1 (Homo sapiens) (UniProt P09429); experiment: Inhibition of ICM-BP binding to recombinant human HMGB1 assessed as reduction in Cy5-azide incorporation pretreated for 60 mins followed by ICM-BP addition for 20 mins and subsequent UV light irradiation for 5 mins by fluorescence assay
T2 sequence (whole entry): T1 sequence (whole entry) with D189E, E202D
Outline: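 Purified HMGB1 (1 μg in water) was pretreated with competitor for 60 min, with DMSO held at 0.8% final. ICM-BP (5 μM) was then added for 20 min, followed by 365 nm UV for 5 min on ice. Cy5-azide was attached by click reaction, then samples were run on 12.5% SDS-PAGE and in-gel fluorescence scanned. Competitor was dosed in a graded series.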

[9] = target: MAP kinase p38 (Mus musculus) (UniProt P47811+O08911+Q9WUI1+Q9Z1B7); experiment: Inhibition of MAPK p38 phosphorylation at Thr180/Tyr182 resdiues in LPS-stimulated mouse RAW264.7 cells at 20 uM pretreated followed by LPS-induction by Western blot analysis
Outline: (§1)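 Raw264.7 cells were pretreated with 20 μM compound, then stimulated with 100 ng/mL LPS, with DMSO as control. Lysates in RIPA buffer with protease and phosphatase inhibitors were normalized by BCA and run on SDS-PAGE/Western blot for phospho-p38, JNK and ERK, with GAPDH as loading control. Detection by ECL, and band intensities were quantified. At least three independent experiments.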

[10] = species: Mus musculus; experiment: Inhibition of JNK phosphorylation at Thr183/Tyr185 resdiues in LPS-stimulated mouse RAW264.7 cells at 20 uM pretreated followed by LPS-induction by Western blot analysis; outline: as §1
[11] = species: Mus musculus; experiment: Inhibition of ERK phosphorylation in LPS-stimulated mouse RAW264.7 cells at 20 uM pretreated followed by LPS-induction by Western blot analysis; outline: as §1
[12] = species: Mus musculus; experiment: Inhibition of NF-kappaB p65 nuclear translocation in LPS-stimulated mouse RAW264.7 cells at 20 uM pretreated followed by LPS-induction by Hoechst 33342/TRITC staining based immunofluorescence microscopic method
Outline: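 NF-κB p65 immunofluorescence in Raw264.7 cells pretreated with 20 μM compound, then stimulated with 500 ng/mL LPS. Fixation was 4% paraformaldehyde, methanol permeabilization at −20 °C, and BSA blocking. Cells were stained with anti-p65 plus TRITC secondary and Hoechst 33342 nuclear stain, then imaged by deconvolution microscopy. At least three independent experiments.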

[13] = Equilibrium aqueous solubility of the compound by microsol method; assay type: physicochemical
Outline: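 Equilibrium aqueous solubility by the μsol method. Mean ± SD, n = 3.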

[14] = Stability in mouse liver microsomes assessed as compound remaining preincubated for 5 mins followed by NADPH addition measured after 30 mins LC/MS/MS method; assay type: ADME, microsome; details: read-out: Stability
Outline: (§2)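 Compounds were incubated with human or mouse liver microsomes in 100 mM potassium phosphate, pH 7.4, at 37 °C for 5 min. NADPH regenerating solution was added, and the reaction was stopped at 30 min with ice-cold acetonitrile containing imipramine internal standard. Percent remaining was measured by LC/MS/MS. Mean ± SD, n = 3.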

[15] = Stability in human liver microsomes assessed as compound remaining preincubated for 5 mins followed by NADPH addition measured after 30 mins LC/MS/MS method; assay type: ADME, microsome; details: read-out: Stability; outline: as §2
[16] = system: Mus musculus; experiment: Anti-inflammatory activity in C57BL/6(B6) mouse model of CLP-induced sepsis assessed as survival rate at 10 mg/kg, ip administered daily for 21 days starting from 1 hr prior to CLP-induction (reference value: 10 %); assay type: functional
[17] = system: Mus musculus; experiment: Anti-inflammatory activity in C57BL/6(B6) mouse model of CLP-induced sepsis assessed as decrease in serum IL-6 level at 10 mg/kg, ip administered daily for 21 days starting from 1 hr prior to CLP-induction by ELISA; assay type: functional, organism-based
Outline: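 Serum IL-6 measured by sandwich ELISA. Blood was taken from CLP-induced C57BL/6 mice 24 h after surgery. Plates coated with anti-IL-6 mAb overnight at 4 °C and blocked with 1% BSA/PBS; serum incubated overnight at 4 °C. Detection used biotinylated anti-IL-6 and streptavidin-HRP, TMB development and absorbance at 450 nm. Run in triplicate, three independent repeats.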

With `COc1ccc2c(c1)OC(C)(C)C1=CCn3c(=O)n(-c4ccccc4)c(=O)n3C12` (stereo not given) the inhibition [1] was 44%.
`Cc1ccc(-n2c(=O)n3n(c2=O)C2C(=CC3)C(C)(C)Oc3cc(O)ccc32)cc1` (stereo not given) showed an inhibition [1] of 94%, a viability at 24 h, 10 µM [2] of 130% and an inhibition [3] of 45%. The inhibition [4] was “Active” and the inhibition [5] was “Active”.
Work on `CC1(C)Oc2ccccc2C2C1=CCn1c(=O)n(-c3ccccc3)c(=O)n12` (stereo not given) yielded an inhibition [1] of 83%.
With `CC1(C)Oc2cc(O)ccc2C2C1=CCn1c(=O)n(C3CCCCC3)c(=O)n12` (stereo not given) the inhibition [1] was 63% and the viability at 24 h, 10 µM [2] was 117%.
With `CC1(C)Oc2cc(O)ccc2C2C1=CCn1c(=O)n(-c3ccccc3I)c(=O)n12` (stereo not given) the inhibition [1] was 48% and the viability at 24 h, 10 µM [2] was 109%.
`CC1(C)Oc2cc(F)ccc2C2C1=CCn1c(=O)n(-c3ccccc3)c(=O)n12` (stereo not given) showed an inhibition [1] of 79%.
With `CC1(C)Oc2cc(O)ccc2C2C1=CCn1c(=O)n(-c3ccccc3)c(=O)n12` (stereo not given) the Activity [6] was “Active”, the Activity [7] was “Active” and the inhibition [1] was 87%. The viability at 24 h, 10 µM [2] was 105%, the inhibition [3] was 43% and the inhibition [4] was “Active”. For the same compound, the inhibition [5] was “Active”, the inhibition [8] was “Dose-dependent effect” and the inhibition [9] was “Active”. For the same compound, the inhibition [10] was “Active”, the inhibition [11] was “Active” and the inhibition [12] was “Active”. The solubility thermodynamic [13] was 23.5 µg/mL (≈ 62.3 µM), the remaining at 0.5 h [14] was 0.41% and the remaining at 0.5 h [15] was 0.82%. For the same compound, the survival at 10 mg/kg [16] was 45% and the Activity [17] was “Active”.
Compound `CC(=O)N1CCC2(CC1)Oc1cc(O)ccc1C1C2=CCn2c(=O)n(-c3ccccc3)c(=O)n21` (stereo not given) has an inhibition [1] of 36%.
In the case of `CC1(C)Oc2cc(O)ccc2C2C1CCn1c(=O)n(-c3ccccc3)c(=O)n12` (stereo not given), the inhibition [1] is reported as “inactive”.
`CCCN1CCC2(CC1)Oc1cc(O)ccc1C1C2=CCn2c(=O)n(-c3ccccc3)c(=O)n21` (stereo not given) gave an inhibition [1] of 47%.
`CC(=O)c1ccc(-n2c(=O)n3n(c2=O)C2C(=CC3)C(C)(C)Oc3cc(O)ccc32)cc1` (stereo not given) gave an inhibition [1] of 93%, a viability at 24 h, 10 µM [2] of 111% and an inhibition [3] of 68%. The inhibition [4] was “Active”, the inhibition [5] was “Active” and the inhibition [8] was “Dose-dependent effect”. For the same compound, the inhibition [9] was “Active”, the inhibition [10] was “Active” and the inhibition [11] was “Active”. For the same compound, the inhibition [12] was “Active”, the solubility thermodynamic [13] was 162 µg/mL (≈ 387 µM) and the remaining at 0.5 h [14] was 2.46%. The remaining at 0.5 h [15] was 30.2%, the survival at 10 mg/kg [16] was 74% and the Activity [17] was “Active”.
For `COc1ccc(-n2c(=O)n3n(c2=O)C2C(=CC3)C(C)(C)Oc3cc(O)ccc32)cc1` (stereo not given), the inhibition [1] was 89%, the viability at 24 h, 10 µM [2] was 127% and the inhibition [3] was 44%.
